Results reported in ChEMBL document CHEMBL4354819, “Discovery of Novel Small Molecule Dual Inhibitors Targeting Toll-Like Receptors 7 and 8” (J Med Chem, 2019).
pIC50: −log10 of the molar value. Calls of active or inactive are those of the source. The rule behind the calls is not given here.

Legend:
Toll-like receptor 7 = molecular target: T1, Toll-like receptor 7 (Homo sapiens, UniProt Q9NYK1); assay: Inhibition of human TLR7 expressed in HEK293 cells assessed as reduction in R848-induced NFkappaB production incubated for 16 hrs by quanti-blue SEAP assay; type: cell-based
T1 sequence (Q9NYK1 whole entry): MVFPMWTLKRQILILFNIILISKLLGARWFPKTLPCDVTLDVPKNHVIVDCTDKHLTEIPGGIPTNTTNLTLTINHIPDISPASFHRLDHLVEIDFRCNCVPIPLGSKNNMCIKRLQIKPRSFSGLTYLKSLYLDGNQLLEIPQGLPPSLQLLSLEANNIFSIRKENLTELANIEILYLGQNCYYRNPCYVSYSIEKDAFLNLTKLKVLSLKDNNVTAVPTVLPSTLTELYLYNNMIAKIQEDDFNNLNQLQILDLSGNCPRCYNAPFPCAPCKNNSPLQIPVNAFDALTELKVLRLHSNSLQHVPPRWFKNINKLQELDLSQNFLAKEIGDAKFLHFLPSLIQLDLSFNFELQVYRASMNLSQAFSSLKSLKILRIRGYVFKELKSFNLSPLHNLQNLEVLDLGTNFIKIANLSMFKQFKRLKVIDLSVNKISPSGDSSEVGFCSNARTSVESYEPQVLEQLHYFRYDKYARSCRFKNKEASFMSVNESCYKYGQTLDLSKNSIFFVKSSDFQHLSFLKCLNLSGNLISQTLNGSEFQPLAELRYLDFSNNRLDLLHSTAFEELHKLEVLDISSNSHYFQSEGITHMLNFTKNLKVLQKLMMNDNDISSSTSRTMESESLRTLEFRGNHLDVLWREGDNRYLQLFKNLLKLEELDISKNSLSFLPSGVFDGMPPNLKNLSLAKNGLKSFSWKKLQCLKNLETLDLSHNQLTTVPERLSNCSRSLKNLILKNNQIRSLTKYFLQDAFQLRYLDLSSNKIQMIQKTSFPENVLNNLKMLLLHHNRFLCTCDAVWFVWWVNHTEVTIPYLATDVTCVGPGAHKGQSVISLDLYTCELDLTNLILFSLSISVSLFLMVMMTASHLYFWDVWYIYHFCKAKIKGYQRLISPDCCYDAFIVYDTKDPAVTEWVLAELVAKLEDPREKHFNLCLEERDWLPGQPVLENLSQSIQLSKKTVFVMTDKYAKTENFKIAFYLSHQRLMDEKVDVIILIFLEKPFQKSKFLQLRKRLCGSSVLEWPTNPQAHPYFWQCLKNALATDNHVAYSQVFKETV
In short: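 HEK 293-Blue cells stably expressing hTLR7 or hTLR8 with an inducible SEAP reporter were incubated 16 h with compound under 1 µg/mL R848 stimulation. SEAP was read at 620 nm. Data were normalized to the R848 control, and IC50 was taken from concentration-response curves. […] Mean ± s.d., n = 3 independent experiments.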

[1] = molecular target: T2, Toll-like receptor 7 (Homo sapiens) (UniProt Q9NYK1); assay: Inhibition of human TLR7 expressed in HEK293 cells assessed as reduction in resiquimod-induced NFkappaB production at 0.5 uM incubated for 16 hrs by quanti-blue SEAP assay; type: cell-based
T2 sequence (whole entry): T1 sequence (Q9NYK1 whole entry)
In short: (§1)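 Selectivity panel in stably transfected HEK 293-Blue cells, each overexpressing one human TLR with an inducible SEAP reporter. Agonists: Pam3CSK4 (TLR1/2), Pam2CSK4 (TLR2/6), poly(I:C) (TLR3), LPS (TLR4), R848 (TLR7/8), ODN 2006 (TLR9). Cells were exposed to compound for 16 h. Activity = (raw − untreated)/(ligand + solvent − untreated), with ligand + solvent set as 100%.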

[2] = molecular target: T3, Toll-like receptor 8 (Homo sapiens) (UniProt Q9NR97); assay: Inhibition of human TLR8 expressed in HEK293 cells assessed as reduction in R848-induced NFkappaB production at 5 to 20 uM incubated for 16 hrs by quanti-blue SEAP assay; type: cell-based; in short: as §1
T3 sequence (whole entry): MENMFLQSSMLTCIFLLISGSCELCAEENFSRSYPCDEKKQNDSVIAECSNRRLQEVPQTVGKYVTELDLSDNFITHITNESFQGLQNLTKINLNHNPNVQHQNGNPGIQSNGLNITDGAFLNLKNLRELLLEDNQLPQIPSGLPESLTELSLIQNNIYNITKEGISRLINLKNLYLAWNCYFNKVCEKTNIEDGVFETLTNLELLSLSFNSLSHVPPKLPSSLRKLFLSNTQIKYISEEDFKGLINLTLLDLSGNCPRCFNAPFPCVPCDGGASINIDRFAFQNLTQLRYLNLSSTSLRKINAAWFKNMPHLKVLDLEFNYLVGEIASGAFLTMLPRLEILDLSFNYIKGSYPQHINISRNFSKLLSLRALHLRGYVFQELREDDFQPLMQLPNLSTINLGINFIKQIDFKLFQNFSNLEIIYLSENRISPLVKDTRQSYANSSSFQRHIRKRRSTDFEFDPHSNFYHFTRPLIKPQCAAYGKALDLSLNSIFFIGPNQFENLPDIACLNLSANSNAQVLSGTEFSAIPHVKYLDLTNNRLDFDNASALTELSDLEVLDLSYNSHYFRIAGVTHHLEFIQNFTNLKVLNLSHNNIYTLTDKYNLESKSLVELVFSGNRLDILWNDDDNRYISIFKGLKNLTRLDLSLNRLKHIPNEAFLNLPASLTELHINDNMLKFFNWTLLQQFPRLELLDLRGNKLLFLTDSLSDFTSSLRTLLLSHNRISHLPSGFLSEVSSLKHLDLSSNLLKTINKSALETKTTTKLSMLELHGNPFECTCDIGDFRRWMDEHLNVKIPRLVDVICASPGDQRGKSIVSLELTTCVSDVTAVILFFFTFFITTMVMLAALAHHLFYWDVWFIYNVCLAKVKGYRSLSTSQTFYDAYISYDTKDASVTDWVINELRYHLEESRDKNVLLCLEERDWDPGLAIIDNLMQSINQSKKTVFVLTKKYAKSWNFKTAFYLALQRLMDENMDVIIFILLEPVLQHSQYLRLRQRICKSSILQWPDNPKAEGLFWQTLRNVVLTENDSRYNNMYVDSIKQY

HEK293 [3] = assay: Cytotoxicity against human HEK293 cells transfected with human TLR7 assessed as reduction in cell viability at 100 uM incubated for 16 hrs by WST-1 assay; type: cell-based; conditions: hek293, 16 h
HEK293 [4] = assay: Cytotoxicity against human HEK293 cells transfected with human TLR8 assessed as reduction in cell viability at 100 uM incubated for 16 hrs by WST-1 assay; type: cell-based; conditions: hek293, 16 h
THP-1 = assay: Inhibition of IFN mediated immune response in human THP1 cells assessed as inhibition of G3-YSD-induced cGAS signalling pathway at 0.5 to 5 uM incubated for 16 hrs by luciferase assay; type: functional, cell-based
In short: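 THP1-Dual monocytes carrying Lucia luciferase and SEAP reporters were stimulated with 3p-hpRNA (RIG-I agonist) or Y-form dsDNA G3-YSD (cGAS agonist), with or without compound. Secreted Lucia luciferase luminescence was measured as the type I IFN read-out. Mean ± s.d., n = 3 independent experiments.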

HEK293 [5] = assay: Cytotoxicity against human HEK293 cells transfected with human TLR7 assessed as reduction in cell viability at 0.5 to 20 uM incubated for 16 hrs by WST-1 assay; type: cell-based; conditions: hek293, 16 h

SMILES | pIC50 (Toll-like receptor 7) | inhibition [1] | inhibition [2] | Activity (HEK293 [3]) | Activity (HEK293 [4]) | inhibition (THP-1) | Activity (HEK293 [5])
O=C(Nc1ccc(Oc2cc(C(F)(F)F)cc(C(F)(F)F)c2)cc1)c1c(F)cccc1Cl | 5.54 | – | – | – | – | – | –
O=C(Nc1ccc(Oc2cncc(C(F)(F)F)c2)cc1)c1c(F)cccc1Cl | – | inactive | Active | Toxic | Toxic | inactive | Non-Toxic
O=[N+]([O-])c1c(I)cccc1Oc1ccc(-c2nnco2)cc1 | < 4.70 | – | – | Toxic | Toxic | inactive | Non-Toxic
O=C(Nc1ccc(Oc2cc(C(F)(F)F)cc(C(F)(F)F)c2)cc1)c1c(F)cccc1I | < 4.30 | inactive | Active | Toxic | Toxic | inactive | Non-Toxic
